# Test results published in ChEMBL document CHEMBL5653631, “A Potent and Selective ULK1 Inhibitor Suppresses Autophagy and Sensitizes Cancer Cells to Nutrient Stress” (iScience, 2018).
# How the values were obtained:
# [1] = target: Rho-associated protein kinase 1 (Homo sapiens) (UniProt Q13464); assay: Inhibition of human recombinant ROCK1 at 40 nM in presence of ATP by radiometric assay relative to control
# [2] = target: Tau-tubulin kinase 1 (Homo sapiens) (UniProt Q5TCY1); assay: Inhibition of human recombinant TTBK1 at 40 nM in presence of ATP by radiometric assay relative to control
# Sequence of Tau-tubulin kinase 1 (Homo sapiens) (Q5TCY1 whole entry, canonical isoform): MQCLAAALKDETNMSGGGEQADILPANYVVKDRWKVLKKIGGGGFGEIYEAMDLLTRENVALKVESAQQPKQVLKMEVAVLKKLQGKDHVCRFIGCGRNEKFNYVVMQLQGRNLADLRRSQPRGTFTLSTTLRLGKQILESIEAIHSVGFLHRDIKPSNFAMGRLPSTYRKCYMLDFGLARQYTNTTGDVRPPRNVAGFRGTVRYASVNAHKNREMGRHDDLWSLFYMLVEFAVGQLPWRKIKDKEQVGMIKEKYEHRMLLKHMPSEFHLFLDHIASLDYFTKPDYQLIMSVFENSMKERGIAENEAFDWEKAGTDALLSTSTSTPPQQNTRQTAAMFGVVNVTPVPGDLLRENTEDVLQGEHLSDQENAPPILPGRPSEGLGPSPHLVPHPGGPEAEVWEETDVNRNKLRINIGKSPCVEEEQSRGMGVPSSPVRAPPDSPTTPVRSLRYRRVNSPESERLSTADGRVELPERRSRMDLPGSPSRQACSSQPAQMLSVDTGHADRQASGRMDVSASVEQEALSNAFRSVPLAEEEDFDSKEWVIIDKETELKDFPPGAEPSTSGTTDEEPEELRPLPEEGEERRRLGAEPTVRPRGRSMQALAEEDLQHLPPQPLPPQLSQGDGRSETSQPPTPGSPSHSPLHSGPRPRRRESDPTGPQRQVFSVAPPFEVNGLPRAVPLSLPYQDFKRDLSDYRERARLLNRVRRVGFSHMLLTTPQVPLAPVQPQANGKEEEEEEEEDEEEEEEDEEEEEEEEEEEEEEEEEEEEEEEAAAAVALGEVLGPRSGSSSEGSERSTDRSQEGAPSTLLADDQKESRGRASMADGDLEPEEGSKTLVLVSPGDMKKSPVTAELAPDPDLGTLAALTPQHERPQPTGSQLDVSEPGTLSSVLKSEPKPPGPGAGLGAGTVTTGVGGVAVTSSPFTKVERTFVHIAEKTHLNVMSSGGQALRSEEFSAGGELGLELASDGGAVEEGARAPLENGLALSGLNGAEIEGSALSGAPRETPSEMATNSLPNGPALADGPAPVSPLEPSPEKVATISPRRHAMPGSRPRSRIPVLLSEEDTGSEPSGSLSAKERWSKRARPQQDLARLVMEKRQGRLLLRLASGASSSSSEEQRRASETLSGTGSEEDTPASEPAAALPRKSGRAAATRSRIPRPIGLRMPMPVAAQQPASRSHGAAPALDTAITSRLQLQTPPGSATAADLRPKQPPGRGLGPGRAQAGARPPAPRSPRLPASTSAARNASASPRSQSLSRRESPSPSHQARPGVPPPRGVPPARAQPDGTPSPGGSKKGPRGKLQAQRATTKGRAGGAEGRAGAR
# [3] = target: Casein kinase I isoform gamma-2 (Homo sapiens) (UniProt P78368); assay: Inhibition of human recombinant CK1g2 at 40 nM related to control ULK1
# Sequence of Casein kinase I isoform gamma-2 (Homo sapiens) (P78368 whole entry, looked up, canonical isoform): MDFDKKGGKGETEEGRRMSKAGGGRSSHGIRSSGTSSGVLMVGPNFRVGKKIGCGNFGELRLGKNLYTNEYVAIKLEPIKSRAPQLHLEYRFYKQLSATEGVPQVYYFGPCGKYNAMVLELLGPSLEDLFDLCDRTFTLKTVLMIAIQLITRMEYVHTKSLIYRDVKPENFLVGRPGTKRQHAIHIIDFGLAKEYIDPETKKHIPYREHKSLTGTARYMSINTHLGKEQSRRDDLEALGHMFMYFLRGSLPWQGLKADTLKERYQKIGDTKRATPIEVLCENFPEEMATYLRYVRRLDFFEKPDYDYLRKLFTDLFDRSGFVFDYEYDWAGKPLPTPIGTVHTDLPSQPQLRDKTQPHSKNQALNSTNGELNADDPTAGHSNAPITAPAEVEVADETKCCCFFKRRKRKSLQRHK
# [4] = target: Calcium/calmodulin-dependent protein kinase type 1B (Homo sapiens) (UniProt Q6P2M8); assay: Inhibition of human recombinant CaMK1b at 500 nM in presence of ATP by radiometric assay relative to control
# Sequence of Calcium/calmodulin-dependent protein kinase type 1B (Homo sapiens) (Q6P2M8 whole entry): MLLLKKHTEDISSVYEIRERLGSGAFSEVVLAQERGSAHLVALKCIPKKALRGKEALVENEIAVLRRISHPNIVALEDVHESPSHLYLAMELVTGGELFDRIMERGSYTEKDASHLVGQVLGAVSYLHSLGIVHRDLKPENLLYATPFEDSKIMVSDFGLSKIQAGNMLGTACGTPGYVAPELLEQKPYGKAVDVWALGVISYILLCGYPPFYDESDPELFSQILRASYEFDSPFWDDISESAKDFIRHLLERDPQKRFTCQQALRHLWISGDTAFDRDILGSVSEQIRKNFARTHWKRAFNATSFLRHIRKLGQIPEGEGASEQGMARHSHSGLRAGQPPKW
# [5] = target: T1, Mitogen-activated protein kinase kinase kinase kinase 2 (Homo sapiens) (UniProt Q12851); assay: Inhibition of human recombinant GCK at 500 nM in presence of ATP by radiometric assay relative to control
# T1 sequence (whole entry): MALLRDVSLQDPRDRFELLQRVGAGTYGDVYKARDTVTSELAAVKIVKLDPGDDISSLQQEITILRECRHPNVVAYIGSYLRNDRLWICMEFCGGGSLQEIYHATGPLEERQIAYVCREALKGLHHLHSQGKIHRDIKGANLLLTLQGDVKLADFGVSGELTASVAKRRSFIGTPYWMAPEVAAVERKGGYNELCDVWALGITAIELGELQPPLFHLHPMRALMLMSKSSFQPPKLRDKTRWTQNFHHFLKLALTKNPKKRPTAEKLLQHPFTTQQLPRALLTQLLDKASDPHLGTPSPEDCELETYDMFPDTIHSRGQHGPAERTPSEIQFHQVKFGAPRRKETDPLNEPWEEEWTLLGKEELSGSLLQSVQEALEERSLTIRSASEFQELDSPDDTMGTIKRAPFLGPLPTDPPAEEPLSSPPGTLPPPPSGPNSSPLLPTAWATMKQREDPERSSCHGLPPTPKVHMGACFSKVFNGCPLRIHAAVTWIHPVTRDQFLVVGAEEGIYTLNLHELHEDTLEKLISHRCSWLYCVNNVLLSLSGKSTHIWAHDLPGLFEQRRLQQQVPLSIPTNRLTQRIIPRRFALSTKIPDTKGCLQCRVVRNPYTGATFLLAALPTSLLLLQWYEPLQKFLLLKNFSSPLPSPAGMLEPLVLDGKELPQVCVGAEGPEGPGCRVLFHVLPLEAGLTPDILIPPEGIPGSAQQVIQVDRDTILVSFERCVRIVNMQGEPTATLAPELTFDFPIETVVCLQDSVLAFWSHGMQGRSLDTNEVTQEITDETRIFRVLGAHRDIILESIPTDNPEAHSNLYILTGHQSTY
# [6] = target: Activin receptor type-1-like (Homo sapiens) (UniProt P37023); assay: Inhibition of human recombinant ALK1 at 15 nM related to control ULK1
# Sequence of Activin receptor type-1-like (Homo sapiens) (P37023 whole entry): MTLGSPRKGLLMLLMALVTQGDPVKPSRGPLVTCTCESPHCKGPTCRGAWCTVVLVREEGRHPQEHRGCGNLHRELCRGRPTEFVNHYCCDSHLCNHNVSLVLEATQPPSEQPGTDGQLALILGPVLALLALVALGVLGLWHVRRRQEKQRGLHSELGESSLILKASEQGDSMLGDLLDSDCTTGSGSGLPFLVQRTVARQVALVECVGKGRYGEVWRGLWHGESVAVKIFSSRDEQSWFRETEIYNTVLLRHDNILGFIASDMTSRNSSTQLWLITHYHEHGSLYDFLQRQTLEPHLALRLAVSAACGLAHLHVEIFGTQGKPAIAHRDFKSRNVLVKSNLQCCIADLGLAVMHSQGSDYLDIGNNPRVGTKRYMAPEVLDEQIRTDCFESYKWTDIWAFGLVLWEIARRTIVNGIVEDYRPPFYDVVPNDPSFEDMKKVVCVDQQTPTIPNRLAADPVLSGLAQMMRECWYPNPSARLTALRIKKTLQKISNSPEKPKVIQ
# In short: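 Panel of 327 recombinant human kinases, each assayed in vitro by radiometric activity assay in duplicate at a single inhibitor concentration per compound, chosen with reference to its ULK1 inhibition. Activity remaining was expressed as percent of vehicle control, and percent inhibition was calculated as 100 minus percent activity remaining.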
# [7] = target: T2, cGMP-dependent protein kinase 2 (Homo sapiens) (UniProt Q13237); assay: Inhibition of human recombinant PKG2 at 15 nM related to control ULK1
# T2 sequence (whole entry): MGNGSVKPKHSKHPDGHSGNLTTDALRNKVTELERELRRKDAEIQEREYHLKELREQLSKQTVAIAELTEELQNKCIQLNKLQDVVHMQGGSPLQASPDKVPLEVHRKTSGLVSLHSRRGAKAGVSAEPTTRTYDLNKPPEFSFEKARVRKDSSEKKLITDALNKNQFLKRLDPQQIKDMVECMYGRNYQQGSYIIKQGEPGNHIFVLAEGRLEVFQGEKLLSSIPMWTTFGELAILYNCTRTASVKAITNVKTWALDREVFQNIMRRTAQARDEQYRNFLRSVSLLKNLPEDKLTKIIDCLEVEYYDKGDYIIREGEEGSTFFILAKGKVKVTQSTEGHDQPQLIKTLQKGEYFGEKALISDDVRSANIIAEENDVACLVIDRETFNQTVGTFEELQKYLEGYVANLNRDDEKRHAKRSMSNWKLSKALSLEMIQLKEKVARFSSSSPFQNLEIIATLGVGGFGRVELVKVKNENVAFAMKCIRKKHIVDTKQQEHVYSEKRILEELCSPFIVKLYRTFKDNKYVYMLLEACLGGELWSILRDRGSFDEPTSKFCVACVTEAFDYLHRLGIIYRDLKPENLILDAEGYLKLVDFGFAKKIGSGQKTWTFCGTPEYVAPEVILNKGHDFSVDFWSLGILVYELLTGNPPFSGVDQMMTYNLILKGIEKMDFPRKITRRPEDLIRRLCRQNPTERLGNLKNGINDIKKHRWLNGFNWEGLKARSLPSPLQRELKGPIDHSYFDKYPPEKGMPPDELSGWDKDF
# [8] = target: T3, Testis-specific serine/threonine-protein kinase 2 (Homo sapiens) (UniProt Q96PF2); assay: Inhibition of human recombinant TSSK2 at 15 nM related to control ULK1
# T3 sequence (whole entry): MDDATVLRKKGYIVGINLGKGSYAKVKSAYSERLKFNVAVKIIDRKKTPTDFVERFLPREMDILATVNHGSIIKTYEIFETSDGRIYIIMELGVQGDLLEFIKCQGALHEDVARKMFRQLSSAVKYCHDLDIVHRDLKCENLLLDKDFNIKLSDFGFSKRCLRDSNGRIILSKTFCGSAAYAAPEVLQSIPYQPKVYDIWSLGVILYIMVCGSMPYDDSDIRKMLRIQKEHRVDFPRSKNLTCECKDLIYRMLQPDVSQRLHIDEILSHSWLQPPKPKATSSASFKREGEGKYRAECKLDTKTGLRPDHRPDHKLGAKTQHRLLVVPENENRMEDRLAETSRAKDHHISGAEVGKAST
# [9] = target: Wee1-like protein kinase 2 (Homo sapiens) (UniProt P0C1S8); assay: Inhibition of human recombinant Wee1B at 15 nM related to control ULK1
# Sequence of Wee1-like protein kinase 2 (Homo sapiens) (P0C1S8 whole entry, looked up): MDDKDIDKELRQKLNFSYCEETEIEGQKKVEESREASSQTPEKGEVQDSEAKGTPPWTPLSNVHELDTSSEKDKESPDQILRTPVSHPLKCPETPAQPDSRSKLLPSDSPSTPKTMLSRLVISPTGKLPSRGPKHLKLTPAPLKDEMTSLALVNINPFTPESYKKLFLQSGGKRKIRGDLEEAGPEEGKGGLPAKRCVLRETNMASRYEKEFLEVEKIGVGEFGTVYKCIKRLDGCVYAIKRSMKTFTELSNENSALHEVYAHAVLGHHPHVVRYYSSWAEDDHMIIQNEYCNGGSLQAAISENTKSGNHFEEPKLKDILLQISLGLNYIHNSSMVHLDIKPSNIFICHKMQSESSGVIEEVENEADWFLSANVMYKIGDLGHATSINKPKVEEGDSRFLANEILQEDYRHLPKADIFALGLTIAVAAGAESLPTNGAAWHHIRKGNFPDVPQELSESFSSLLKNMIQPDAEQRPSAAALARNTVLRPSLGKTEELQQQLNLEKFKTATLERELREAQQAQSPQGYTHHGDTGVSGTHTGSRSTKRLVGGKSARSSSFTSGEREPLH
# Sequence of Rho-associated protein kinase 1 (Homo sapiens) (Q13464 2-1354 limits assumed): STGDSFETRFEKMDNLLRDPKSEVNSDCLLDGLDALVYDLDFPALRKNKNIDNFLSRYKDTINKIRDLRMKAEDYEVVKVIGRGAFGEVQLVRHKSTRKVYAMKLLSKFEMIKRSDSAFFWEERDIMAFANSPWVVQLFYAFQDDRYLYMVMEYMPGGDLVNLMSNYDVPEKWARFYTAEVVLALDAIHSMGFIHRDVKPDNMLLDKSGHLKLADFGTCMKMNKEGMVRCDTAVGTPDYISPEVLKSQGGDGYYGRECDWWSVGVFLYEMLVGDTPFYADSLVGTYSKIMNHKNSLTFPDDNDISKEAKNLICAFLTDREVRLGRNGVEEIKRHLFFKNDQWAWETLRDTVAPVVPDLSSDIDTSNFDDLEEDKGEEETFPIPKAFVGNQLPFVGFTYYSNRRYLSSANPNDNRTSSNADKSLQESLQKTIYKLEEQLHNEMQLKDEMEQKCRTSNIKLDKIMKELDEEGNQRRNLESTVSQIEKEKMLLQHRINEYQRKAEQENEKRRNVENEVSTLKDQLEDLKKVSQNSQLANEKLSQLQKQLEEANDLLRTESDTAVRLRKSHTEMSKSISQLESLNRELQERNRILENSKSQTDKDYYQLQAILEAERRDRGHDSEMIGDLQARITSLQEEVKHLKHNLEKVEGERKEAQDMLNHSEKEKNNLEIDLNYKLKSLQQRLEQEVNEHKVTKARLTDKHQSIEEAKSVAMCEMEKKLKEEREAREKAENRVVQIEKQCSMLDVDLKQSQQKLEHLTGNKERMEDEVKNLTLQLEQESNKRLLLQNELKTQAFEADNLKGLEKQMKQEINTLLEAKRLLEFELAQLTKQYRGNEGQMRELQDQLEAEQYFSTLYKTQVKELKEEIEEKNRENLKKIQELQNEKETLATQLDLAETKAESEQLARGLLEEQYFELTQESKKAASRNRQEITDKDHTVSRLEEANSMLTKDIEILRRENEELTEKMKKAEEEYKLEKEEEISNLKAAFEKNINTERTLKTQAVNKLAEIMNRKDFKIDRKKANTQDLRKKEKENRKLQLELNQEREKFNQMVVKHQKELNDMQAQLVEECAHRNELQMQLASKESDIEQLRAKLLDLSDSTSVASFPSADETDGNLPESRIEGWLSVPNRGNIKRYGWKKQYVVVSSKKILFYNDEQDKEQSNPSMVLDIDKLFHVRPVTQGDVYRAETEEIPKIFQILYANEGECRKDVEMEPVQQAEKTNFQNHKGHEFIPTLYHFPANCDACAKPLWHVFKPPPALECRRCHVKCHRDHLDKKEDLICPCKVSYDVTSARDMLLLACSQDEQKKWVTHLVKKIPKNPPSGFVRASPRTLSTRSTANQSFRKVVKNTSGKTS
structure (smiles),measurement,setting,value
O=C(N[C@@H](C1CC1)C(F)(F)F)c1cc(-c2cnn3cc(-c4ccc(F)cc4)cnc23)cs1,inhibition,[1],0%
same,inhibition,[2],0%
same,fold change (FC),[3],0.07
CNC(=O)c1ccccc1Oc1nc(Nc2cc(OC)c(OC)c(OC)c2)ncc1Br,inhibition,[4],0%
same,inhibition,[5],33%
CC(C)[C@H](NC(=O)c1cc(-c2cnn3cc(-c4ccc(OCCN5CCCCC5)cc4)cnc23)cs1)C(F)(F)F,fold change (FC),[6],0.08
same,fold change (FC),[7],0.05
same,fold change (FC),[8],0.01
same,fold change (FC),[9],0.13
